Test results taken from paper PMC7720656 (Journal of medicinal chemistry, 2020).
pKd: −log10 of the molar value. Entries after “also recorded” stand apart in the source; their conditions may differ. Marks after values point to notes of the source that are not given here.

How the values were obtained:
S. aureus ATCC29213 = assay: MIC by microdilution, S. aureus ATCC29213; assay type: cell-based, Staphylococcus aureus; settings: for increase in MIC with added bovine serum albumin: S. aureus ATCC29213; for antibacterial activity in words / antibacterial activity, active / inactive: by MIC with S. aureus ATCC29213
MRSA strain NRS70 = assay: Time-kill assays; assay type: cell-based, Staphylococcus aureus; settings: NRS70, 0.5 to 16 × MIC
Outline: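 Cultures of MRSA NRS70 were exposed to the test compound, with a no-antibiotic control tube. At 3, 6, 12 and 24 h, aliquots were plated on LB agar for colony counts, with a detection limit of >50 CFU/mL. A ≥3-log10 drop from the starting inoculum counted as bactericidal. Run in triplicate.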

[1] = mice, 10 mg/kg iv; ref Bouley [25]; cited from earlier work
[2] = plasma protein binding; ref [26]; cited from earlier work
[3] = tested on: S. haemolyticus ATCC 29970; assay: MIC against Gram-positive organisms; assay type: cell-based; settings: Staphylococcus haemolyticus, ATCC29970, read-out: MIC S. haemolyticus ATCC 29970
Pharmacokinetics in mice = assay type: in vivo; settings: for clearance relative to hepatic blood flow: mice
allosteric site of PBP2a = settings: read-out: Kd for binding to the allosteric site of PBP2a; ref [23]; cited from earlier work

| SMILES | antibacterial activity in words (S. aureus ATCC29213) | antibacterial activity, active / inactive (S. aureus ATCC29213) | also measured |
| --- | --- | --- | --- |
| N#Cc1ccc(/C=C/c2nc3ccccc3c(=O)n2-c2cccc(C(=O)O)c2)cc1 [compound 1, (E)-3-(3-Carboxyphenyl)-2-(4-cyanostyryl)quinazolin-4(3H)-one] | potent activity |  | increase in MIC with added bovine serum albumin (S. aureus ATCC29213): ≤ 4 fold; time-kill behaviour of compound alone (MRSA strain NRS70): bacteriostatic; CL [1]: 6.9 mL/min/kg |
| O=C(O)c1cccc(-n2c(/C=C/C3CC3)nc3ccccc3c2=O)c1 [compound 48] | loss of activity |  |  |
| C#Cc1ccc(/C=C/c2nc3ccccc3c(=O)n2-c2cccc(C(=O)O)c2)cc1 [compound 57] |  | active | PPB [2]: 99.6 ± 0.04^h % |
| O=C(O)c1cccc(-n2c(/C=C/c3ccc(Cl)cc3)nc3ccccc3c2=O)c1 [compound 58] |  | active | increase in MIC with added bovine serum albumin (S. aureus ATCC29213): ≤ 4 fold |
| O=C(O)c1cccc(-n2c(/C=C/c3ccc(I)cc3)nc3ccccc3c2=O)c1 [compound 59] |  | active |  |
| N#Cc1ccc(/C=C/c2nc3ccccc3c(=O)n2-c2cc(C(=O)O)ccc2F)cc1 [compound 73, (E)-3-(5-Carboxy-2-fluorophenyl)-2-(4-cyanostyryl)-quinazolin-4(3H)-one] |  | active | increase in MIC with added bovine serum albumin (S. aureus ATCC29213): ≤ 4 fold; MIC [3]: ≤ 4 µg/mL; clearance (Pharmacokinetics in mice; female, ICR, mouse, plasma, iv, 10 mg/kg): 7.7 mL/min/kg; clearance relative to hepatic blood flow (Pharmacokinetics in mice; 10 mg/kg iv): < 10%; time-kill behaviour of compound alone (MRSA strain NRS70): bacteriostatic |
| N#Cc1ccc(/C=C/c2nc3ccccc3c(=O)n2-c2cc(C(=O)O)ccc2Cl)cc1 [compound 74] | retained acceptable MIC values | active |  |
| Cc1ccc(C(=O)O)cc1-n1c(/C=C/c2ccc(C#N)cc2)nc2ccccc2c1=O [compound 75] | retained acceptable MIC values | active |  |
| N#Cc1ccc(/C=C/c2nc3ccccc3c(=O)n2-c2cc(C(=O)O)ccc2C(F)(F)F)cc1 [compound 76] | loss of antibacterial property | inactive |  |
| N#Cc1ccc(/C=C/c2nc3ccccc3c(=O)n2-c2cc(O)cc(C(=O)O)c2)cc1 [compound 77] |  | inactive |  |
| N#Cc1ccc(/C=C/c2nc3ccccc3c(=O)n2-c2cc(C(=O)O)ccc2O)cc1 [compound 78] | loss of antibacterial property | inactive |  |
| COc1ccc(C(=O)O)cc1-n1c(/C=C/c2ccc(C#N)cc2)nc2ccccc2c1=O [compound 79] | loss of antibacterial property |  |  |
| N#Cc1ccc(/C=C/c2nc3ccccc3c(=O)n2-c2cccc(C(=O)O)c2O)cc1 [compound 81] | loss of antibacterial property |  |  |
| N#Cc1ccc(/C=C/c2nc3ccccc3c(=O)n2-c2cccc(C(=O)O)n2)cc1 [compound 83] | loss of antibacterial property; also recorded: loss of activity |  |  |
| N#Cc1ccc(/C=C/c2nc3ccccc3c(=O)n2-c2cc(C(=O)O)ccn2)cc1 [compound 84] | loss of antibacterial property; also recorded: loss of activity |  |  |
| N#Cc1ccc(/C=C/c2nc3ccccc3c(=O)n2-c2cccc(NC(=O)C(F)(F)F)c2)cc1 [compound 88] |  | active |  |
| N#Cc1ccc(/C=C/c2nc3ccccc3c(=O)n2-c2cccc(NC(=O)NCc3cnc[nH]3)c2)cc1 [compound 92] | detrimental to the activity |  |  |
| N#Cc1ccc(/C=C/c2nc3ccccc3c(=O)n2-c2cccc(NC(=O)NCCc3cnc[nH]3)c2)cc1 [compound 93] | detrimental to the activity |  |  |
| N#Cc1ccc(/C=C/c2nc3ccccc3c(=O)n2-c2cccc(S(N)(=O)=O)c2)cc1 [compound 94] |  | active | increase in MIC with added bovine serum albumin (S. aureus ATCC29213): ≤ 4 fold; clearance relative to hepatic blood flow (Pharmacokinetics in mice; 5 mg/kg iv): > 10% |
| CC(=O)NS(=O)(=O)c1cccc(-n2c(/C=C/c3ccc(C#N)cc3)nc3ccccc3c2=O)c1 [compound 95] |  | active |  |
| N#Cc1ccc(/C=C/c2nc3ccccc3c(=O)n2-c2cccc(CNC(=O)C(F)(F)F)c2)cc1 [compound 99] |  | active |  |
| N#Cc1ccc(/C=C/c2nc3ccccc3c(=O)n2-c2cccc(N)c2)cc1 [compound 111] | potent activity |  |  |
| C#Cc1ccc(/C=C/c2nc3ccccc3c(=O)n2-c2cccc(S(N)(=O)=O)c2)cc1 [compound 113] |  |  | clearance relative to hepatic blood flow (Pharmacokinetics in mice; 5 mg/kg iv): > 10% |
| O=C(O)c1cccc(-n2c(CCc3ccc(F)cc3)nc3ccccc3c2=O)c1 [compound 115] |  |  | increase in MIC with added bovine serum albumin (S. aureus ATCC29213): ≤ 4 fold |
| N#Cc1ccc(CSc2nc3ccccc3c(=O)n2-c2cccc(C(=O)O)c2)cc1 [compound 125] |  |  | increase in MIC with added bovine serum albumin (S. aureus ATCC29213): ≤ 4 fold |
| CCN1CCN(C(=O)N[C@@H](C(=O)N[C@@H]2C(=O)N3[C@@H]2SC(C)(C)[C@@H]3C(=O)O)c2ccccc2)C(=O)C1=O [piperacillin] |  |  | pKd (allosteric site of PBP2a): 3.40 |
